Columns and labels:
Format in all cases: functional
[1] = Antiproliferative activity against human D283 cells assessed as growth inhibition after 48 hrs by sulforhodamine B assay; conditions: D283, 48 h
How it was run: (§1)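 D283 medulloblastoma cells grown in IMEM with 5% FBS and 0.3% gentamycin at 37 °C, 5% CO2, plated at 4000–6000 cells/well overnight. Compound in DMSO (0.5% v/v final), triplicate wells, 48 h. Because cells adhere poorly, 20% TCA added directly to the medium for fixation. SRB absorbance referenced to vehicle and time-0 plates; TGI by nonlinear regression, n = 3, mean ± SEM.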

[2] = tested on: Hep293TT; assay: Antiproliferative activity against human Hep293TT cells assessed as growth inhibition after 48 hrs by sulforhodamine B assay
How it was run: (§2)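 A-673, SJCRH30 and Hep293TT cells in RPMI-1640 with 5% FBS and 0.5% gentamycin at 37 °C, 5% CO2, seeded at 4000–6000 cells/well and adhered overnight. DMSO solutions added to triplicate wells (0.5% v/v DMSO final) for 48 h. Medium removed, cells fixed with 10% TCA, SRB absorbance compared with vehicle and time-0 plates. TGI from nonlinear regression; n = 3, mean ± SEM.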

[3] = tested on: A673; assay: Antiproliferative activity against human A673 cells assessed as growth inhibition after 48 hrs by sulforhodamine B assay relative to control; conditions: A673, 48 h; how it was run: as §2
[4] = Antiproliferative activity against human D283 cells assessed as growth inhibition after 48 hrs by sulforhodamine B assay relative to control; conditions: D283, 48 h; how it was run: as §1
[5] = Antiproliferative activity against human SJCRH30 cells assessed as growth inhibition after 48 hrs by sulforhodamine B assay relative to control; how it was run: as §2
[6] = tested on: A673; assay: Antiproliferative activity against human A673 cells assessed as growth inhibition after 48 hrs by sulforhodamine B assay; conditions: A673, 48 h; how it was run: as §2
[7] = tested on: Hep293TT; assay: Antiproliferative activity against human Hep293TT cells assessed as growth inhibition after 48 hrs by sulforhodamine B assay relative to control; how it was run: as §2
[8] = Antiproliferative activity against human SJCRH30 cells assessed as growth inhibition after 48 hrs by sulforhodamine B assay; how it was run: as §2

| SMILES | TGI [1] [nM] | TGI [2] [nM] | Emax [3] [%] | Emax [4] [%] | Emax [5] [%] | TGI [6] [nM] | Emax [7] [%] | TGI [8] [nM] |
| --- | --- | --- | --- | --- | --- | --- | --- | --- |
| C=CC(=C)CCC1(C)C(C)CC(O)C23C(=C[C@H](OC(=O)/C(C)=C\C)CC12)[C@@H](OC(C)=O)O[C@H]3OC(C)=O (some centres undefined) | 700 | 280 | 100 | 100 | 100 | 1000 | 100 | 440 |
| C=CC(=C)CCC1(C)C(C)CC(O)C23C(=C[C@H](OC(=O)CC(C)C)CC12)[C@@H](OC(C)=O)O[C@H]3OC(C)=O (some centres undefined) | 360 | 220 | 100 | 100 | 100 | 700 | 100 | 340 |
| C=CC(=C)CCC1(C)C(C)CC(=O)C23C(=C[C@H](OC(=O)C(C)C)CC12)[C@@H](OC(C)=O)O[C@H]3OC(C)=O (some centres undefined) | 2300 | 3200 | 100 | 100 | 100 | 4100 | 100 | 2300 |
| C=CC(=C)CCC1(C)C(C)CC(=O)C23C(=C[C@H](OC(=O)CC)CC12)[C@@H](OC(C)=O)O[C@H]3OC(C)=O (some centres undefined) | 700 | 1000 | 100 | 100 | 100 | 1100 | 100 | 520 |
| CCC1=C[C@@H]2CN(C1)Cc1c([nH]c3ccccc13)[C@@](C(=O)OC)(c1cc3c(cc1OC)N(C)[C@H]1[C@@](O)(C(=O)OC)[C@H](OC(C)=O)[C@]4(CC)C=CCN5CC[C@]31[C@@H]54)C2 [VINORELBINE] | 80 | 80 |  |  |  | 6 |  | 6 |
| C=CC(=C)CCC1(C)C(C)CC(=O)C23C(=C[C@H](OC(=O)CCC)CC12)[C@@H](OC(C)=O)O[C@H]3OC(C)=O (some centres undefined) | 600 | 900 | 100 | 100 | 100 | 1000 | 100 | 500 |
| C=CC(=C)CCC1(C)C(C)CC(=O)C23C(=C[C@H](OC(=O)/C(C)=C\C)CC12)[C@@H](OC(C)=O)O[C@H]3OC(C)=O (some centres undefined) | 2000 | 1800 | 100 | 100 | 100 | 3100 | 100 | 1900 |
| C=CC(=C)CCC1(C)C(C)CC(=O)C23C(=C[C@H](OC(=O)[C@@H](C)CC)CC12)[C@@H](OC(C)=O)O[C@H]3OC(C)=O (some centres undefined) | 660 | 800 | 100 | 100 | 100 | 1200 | 100 | 730 |
| C=CC(=C)CCC1(C)C(C)CC(=O)C23C(=C[C@H](OC(=O)CC(C)C)CC12)[C@@H](OC(C)=O)O[C@H]3OC(C)=O (some centres undefined) | 660 | 1000 | 100 | 100 | 100 | 1100 | 100 | 670 |
| C=CC(=C)CCC1(C)C(C)CC(O)C23C(=C[C@H](OC(=O)CC)CC12)[C@@H](OC(C)=O)O[C@H]3OC(C)=O (some centres undefined) | 500 | 300 | 100 | 100 | 100 | 900 | 100 | 360 |
| C=CC(=C)CCC1(C)C(C)CC(O)C23C(=C[C@H](OC(=O)[C@@H](C)CC)CC12)[C@@H](OC(C)=O)O[C@H]3OC(C)=O (some centres undefined) | 1100 | 600 | 100 | 100 | 100 | 1700 | 100 | 800 |

Source: ChEMBL document CHEMBL4480434, “Anacolosins A-F and Corymbulosins X and Y, Clerodane Diterpenes from Anacolosa clarkii Exhibiting Cytotoxicity toward Pediatric Cancer Cell Lines” (2019)
